Results from different studies.
Protocols differ between the studies behind these lines.
CDK4: Cyclin-dependent kinase 4 (CDK4, Homo sapiens, UniProt P11802)
REN: Renin (REN, Homo sapiens, UniProt P00797)

SMILES | target | read-out | action | method | tested at | inhibition
COc1cc(Nc2ncc(F)c(Nc3ccc4c(n3)NC(=O)C(C)(C)O4)n2)cc(OC)c1OC | Serine/threonine-protein kinase DCLK1 (DCLK1, Homo sapiens, UniProt O15075) | binding | – | – | 10 µM | 59%
CCOC(=O)[C@H]1Cc2c(cc([N+](=O)[O-])cc2[N+](=O)[O-])[C@@H](O)[C@@]12C(=O)Nc1cc(Br)ccc12 | CDK4 | cell-free assay | inhibitor | TR-FRET | 1 µM | 59%
CN(C)C(=O)COC(=O)Cc1ccc(OC(=O)c2ccc(NC(=N)N)cc2)cc1 | REN | enzyme activity | inhibitor | – | 10 µM | 1%
CCOC(=O)[C@H]1Cc2c(cc([N+](=O)[O-])cc2[N+](=O)[O-])[C@H](O)[C@]12C(=O)Nc1ccc(Cl)cc12 | CDK4 | cell-free assay | inhibitor | TR-FRET | 1 µM | 45.2%
CC(C)C[C@H](NC(=O)[C@H](Cc1ccccc1)NC(=O)c1cnccn1)B(O)O | GZMA (Homo sapiens, UniProt P12544) | enzyme activity | inhibitor | – | 33 µM | 72.4%
CCOC(=O)[C@H]1Cc2c(cc([N+](=O)[O-])cc2[N+](=O)[O-])[C@@H](O)[C@@]12C(=O)Nc1ccc(C)cc12 | CDK4 | cell-free assay | inhibitor | TR-FRET | 1 µM | 67.8%
COCCCOc1cc(C[C@@H](C[C@H](N)[C@@H](O)C[C@H](C(=O)NCC(C)(C)C(N)=O)C(C)C)C(C)C)ccc1OC | REN | enzyme activity | inhibitor | – | 100 pM | 0%
O=C(Nc1cccnn1)N1CCN([C@@H]2CCOc3cc(C(F)(F)F)ccc32)CC1 | Amine oxidase [flavin-containing] A (Maoa, Rattus norvegicus, UniProt P21396) | cell-free assay | – | – | 20 µM | 14%
C#Cc1n[nH]c2c(-c3cn([C@@H](C)c4ccccc4)c(=O)[nH]c3=O)cc(F)cc12 | Fibroblast growth factor receptor 3 (FGFR3, Homo sapiens, UniProt P22607) | enzyme activity | inhibitor | – | 0.1 µM | -2.7%
N=C(N)c1ccc2cc(OC(=O)c3ccc(N=C(N)N)cc3)ccc2c1 | REN | enzyme activity | inhibitor | – | 10 µM | 45%
Cn1cc(-c2cc(F)cc(N3CCn4c(cc5c4CCCC5)C3=O)c2CO)cc(Nc2ccc(N3CCN(C4COC4)CC3)cn2)c1=O | Serine/threonine-protein kinase MRCK beta (CDC42BPB, Homo sapiens, UniProt Q9Y5S2) | enzyme activity | inhibitor | – | 0.1 µM | 2%
CCOC(=O)[C@H]1Cc2c(cc([N+](=O)[O-])cc2[N+](=O)[O-])[C@H](O)[C@]12C(=O)Nc1c(F)cccc12 | CDK4 | cell-free assay | inhibitor | TR-FRET | 1 µM | 32.6%
C[C@H](C(=O)N[C@H]1COc2ccccc2[C@@H]1S(C)(=O)=O)c1ccc(F)cc1 | REN | enzyme activity | inhibitor | – | 10 µM | -2%
CCOC(=O)[C@H]1Cc2c(cc([N+](=O)[O-])cc2[N+](=O)[O-])[C@@H](O)[C@@]12C(=O)Nc1cc(Cl)ccc12 | CDK4 | cell-free assay | inhibitor | TR-FRET | 1 µM | 61.2%
C#Cc1n[nH]c2c(-c3cn(C(C)c4ccccn4)c(=O)[nH]c3=O)cc(F)cc12 (stereo not drawn) | Tyrosine-protein kinase Fer (FER, Homo sapiens, UniProt P16591) | enzyme activity | inhibitor | – | 1 µM | 6.8%
